Laboratory results reported in ChEMBL document CHEMBL1155387, “Substituted fused bicyclic pyrrolizinones as potent, orally bioavailable hNK1 antagonists” (Bioorg Med Chem Lett, 2010).
Where “and” joins values, the source holds several entries; their conditions need not be identical. Equal entries are not always repeated.

Columns and labels:
[1] = Inhibition of sodium channel
Method in brief: (§1)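 Ion-channel binding assay; IC50 values calculated for sodium channel and for calcium channel (diltiazem site).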

Gerbillinae [2] = experiment: Inhibition of GR-73632-induced foot tapping in gerbils at 3 mg/kg, iv after 24 hrs; assay type: functional; conditions: for inhibition in vivo at 3 mg/kg: Gerbillinae, iv, 24 h; for inhibition (INH): 3 mg/kg
Method in brief: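 Gerbils dosed iv at 3 mg/kg; foot tapping induced by NK1 agonist GR73632 evaluated 24 h post-dose; percent inhibition of the tapping response.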

[3] = Displacement of diltiazem […] from calcium channel; method in brief: as §1
Substance-P receptor [4] = target: T1, Substance-P receptor (Homo sapiens, UniProt P25103); experiment: Displacement of [125I]substance P from human NK1 receptor expressed in CHO cells in the presence of 50 percent human serum; assay type: cell-based
Substance-P receptor [5] = target: T1, Substance-P receptor; experiment: Displacement of [125I]substance P from human NK1 receptor expressed in CHO cells; assay type: cell-based
Method in brief: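 Competition binding: [125I]-labelled substance P displaced from cloned human NK1 receptor expressed in CHO cells; IC50 reported as mean of n = 3.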

Substance-P receptor [6] = target: T1, Substance-P receptor; experiment: Antagonist activity at human NK1 receptor expressed in CHO cells assessed as inhibition of substance P-induced inositol phosphate generation at 100 nM; assay type: functional, cell-based
Gerbillinae [7] = experiment: Inhibition of GR-73632-induced foot taping in iv dosed gerbils after 1 hr; assay type: functional; conditions: read-out: ID50 (the source's name)
Cytochrome P450 2C9 = Cytochrome P450 2C9 (Homo sapiens, UniProt P11712); experiment: Inhibition of CYP2C9; assay type: ADME
[8] = Plasma clearance in rat; assay type: ADME, organism-based
[9] = Stability in dog microsomes assessed as compound remaining after 60 mins; assay type: ADME, Canis lupus familiaris, Microsome; conditions: read-out: Stability
Cytochrome P450 2D6 = Cytochrome P450 2D6 (Homo sapiens, UniProt P10635); experiment: Inhibition of CYP2D6; assay type: ADME
[10] = Half life in rat; assay type: ADME, organism-based; conditions: in vivo
[11] = Volume of distribution in rat; assay type: ADME, organism-based; conditions: in vivo
Cytochrome P450 3A4 = Cytochrome P450 3A4 (Homo sapiens, UniProt P08684); experiment: Inhibition of CYP3A4; assay type: ADME
Gerbillinae [12] = experiment: Inhibition of GR-73632-induced foot taping in iv dosed gerbils after 24 hrs; assay type: functional; conditions: read-out: ID50 (the source's name)
[13] = Stability in rhesus monkey microsomes assessed as compound remaining after 60 mins; assay type: ADME, Macaca mulatta, Microsome; conditions: read-out: Stability
[14] = Stability in rat microsomes assessed as compound remaining after 60 mins; assay type: ADME, Microsome; conditions: read-out: Stability
[15] = Stability in human microsomes assessed as compound remaining after 60 mins; assay type: ADME, Microsome; conditions: read-out: Stability
[16] = Ratio of drug level in brain to plasma in rat at 1 mg/kg, iv after 4 hrs; assay type: ADME, organism-based; parameters: dose 1 mg/kg, route intravenous; conditions: brain and plasma
[17] = Oral bioavailability in rat; assay type: ADME, organism-based; conditions: in vivo

T1 sequence (P25103 whole entry): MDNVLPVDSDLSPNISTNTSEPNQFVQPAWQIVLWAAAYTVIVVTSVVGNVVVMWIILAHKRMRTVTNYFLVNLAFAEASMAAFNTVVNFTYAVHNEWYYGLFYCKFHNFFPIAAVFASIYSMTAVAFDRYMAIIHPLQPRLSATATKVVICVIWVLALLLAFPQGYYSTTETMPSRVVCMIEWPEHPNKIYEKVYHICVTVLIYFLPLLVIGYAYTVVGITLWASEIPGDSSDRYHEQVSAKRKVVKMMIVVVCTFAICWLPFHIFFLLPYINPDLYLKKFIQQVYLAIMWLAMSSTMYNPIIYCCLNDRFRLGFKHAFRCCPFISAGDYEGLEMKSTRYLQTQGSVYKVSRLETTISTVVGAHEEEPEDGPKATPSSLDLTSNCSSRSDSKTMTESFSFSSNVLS
Chain of Cytochrome P450 2C9 (P11712 whole entry): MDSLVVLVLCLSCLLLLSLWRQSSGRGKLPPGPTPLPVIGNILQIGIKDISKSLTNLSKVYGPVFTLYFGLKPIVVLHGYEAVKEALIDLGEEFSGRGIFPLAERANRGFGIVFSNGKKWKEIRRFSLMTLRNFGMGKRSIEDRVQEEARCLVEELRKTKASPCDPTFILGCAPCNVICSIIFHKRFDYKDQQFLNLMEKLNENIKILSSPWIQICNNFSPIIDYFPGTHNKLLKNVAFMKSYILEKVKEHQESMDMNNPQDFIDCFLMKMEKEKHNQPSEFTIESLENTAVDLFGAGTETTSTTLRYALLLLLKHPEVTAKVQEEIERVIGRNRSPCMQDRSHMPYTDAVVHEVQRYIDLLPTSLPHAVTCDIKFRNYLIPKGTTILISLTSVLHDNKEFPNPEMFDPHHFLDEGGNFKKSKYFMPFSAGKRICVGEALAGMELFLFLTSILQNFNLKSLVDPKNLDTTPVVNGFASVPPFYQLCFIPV
Chain of Cytochrome P450 3A4 (P08684 whole entry): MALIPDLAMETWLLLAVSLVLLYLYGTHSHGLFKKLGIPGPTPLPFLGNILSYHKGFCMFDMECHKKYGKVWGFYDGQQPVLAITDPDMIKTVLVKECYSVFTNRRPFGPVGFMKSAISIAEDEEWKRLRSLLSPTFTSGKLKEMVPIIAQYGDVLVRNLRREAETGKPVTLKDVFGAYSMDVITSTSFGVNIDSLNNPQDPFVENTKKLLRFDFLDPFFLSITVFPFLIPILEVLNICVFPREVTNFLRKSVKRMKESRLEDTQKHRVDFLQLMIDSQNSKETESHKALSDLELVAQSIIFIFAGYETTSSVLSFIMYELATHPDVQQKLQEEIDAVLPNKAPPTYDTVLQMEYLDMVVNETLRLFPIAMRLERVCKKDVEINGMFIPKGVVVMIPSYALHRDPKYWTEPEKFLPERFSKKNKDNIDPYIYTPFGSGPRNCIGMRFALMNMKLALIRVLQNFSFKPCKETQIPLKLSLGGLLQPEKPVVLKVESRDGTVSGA
Chain of Cytochrome P450 2D6 (P10635 whole entry): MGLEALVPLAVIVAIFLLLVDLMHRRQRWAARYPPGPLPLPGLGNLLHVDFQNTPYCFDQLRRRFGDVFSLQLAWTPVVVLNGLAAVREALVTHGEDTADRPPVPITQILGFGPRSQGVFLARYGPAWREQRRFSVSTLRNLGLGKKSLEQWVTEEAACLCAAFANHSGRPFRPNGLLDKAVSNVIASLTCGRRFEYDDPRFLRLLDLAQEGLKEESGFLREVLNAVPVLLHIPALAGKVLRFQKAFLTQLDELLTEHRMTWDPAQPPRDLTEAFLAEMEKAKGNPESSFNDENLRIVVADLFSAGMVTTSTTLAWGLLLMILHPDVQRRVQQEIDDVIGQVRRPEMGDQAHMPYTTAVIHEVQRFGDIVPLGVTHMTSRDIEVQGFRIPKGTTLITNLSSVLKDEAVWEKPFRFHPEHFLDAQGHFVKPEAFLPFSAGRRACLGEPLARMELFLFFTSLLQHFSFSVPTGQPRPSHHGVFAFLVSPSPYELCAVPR

C[C@@H](O[C@H]1CN2C(=O)C(C)(O)C[C@H]2[C@@H]1c1ccc(F)cc1)c1cc(C(F)(F)F)cc(C(F)(F)F)c1 (single isomer, unassigned)
IC50 [1]: 4820 nM | inhibition in vivo at 3 mg/kg (Gerbillinae [2]): 98% | IC50 [3]: 1870 nM | IC50 (Substance-P receptor [4]): 2.5 nM | IC50 (Substance-P receptor [5]): 0.09 nM

C[C@@H](O[C@H]1CN2C(=O)CC(O)[C@H]2[C@@H]1c1ccc(F)cc1)c1cc(C(F)(F)F)cc(C(F)(F)F)c1 (single isomer, unassigned; 18b) [listing 1 of 2 here]
IC50 (Substance-P receptor [4]): 2.7 nM | IC50 (Substance-P receptor [5]): 0.07 nM

C[C@@H](O[C@H]1CN2C(=O)C(C)(O)C[C@H]2[C@@H]1c1ccc(F)cc1)c1cc(C(F)(F)F)cc(C(F)(F)F)c1 (stereo in doubt; 5b) [listing 1 of 2 here]
inhibition of substance P-induced inositol phosphate generation (Substance-P receptor [6]): 45%

C[C@@H](O[C@H]1CN2C(=O)CC(N)[C@H]2[C@@H]1c1ccc(F)cc1)c1cc(C(F)(F)F)cc(C(F)(F)F)c1 (stereo in doubt; 15a) [listing 1 of 2 here]
inhibition of substance P-induced inositol phosphate generation (Substance-P receptor [6]): 75%

C[C@@H](O[C@H]1CN2C(=O)C(N)C[C@H]2[C@@H]1c1ccc(F)cc1)c1cc(C(F)(F)F)cc(C(F)(F)F)c1 (stereo in doubt; 3b)
IC50 [1]: 239 nM | inhibition (INH) (Gerbillinae [2]): 100% | IC50 [3]: 214 nM | IC50 (Substance-P receptor [4]): 0.38 nM | IC50 (Substance-P receptor [5]): 0.06 nM

C[C@@H](O[C@H]1CN2C(=O)C(n3cnnc3)C[C@H]2[C@@H]1c1ccc(F)cc1)c1cc(C(F)(F)F)cc(C(F)(F)F)c1 (stereo in doubt; 21a) [listing 1 of 2 here]
inhibition of substance P-induced inositol phosphate generation (Substance-P receptor [6]): 81%

C[C@@H](O[C@H]1CN2C(=O)C(n3cnnc3)C[C@H]2[C@@H]1c1ccc(F)cc1)c1cc(C(F)(F)F)cc(C(F)(F)F)c1 (stereo in doubt; 21a) [listing 2 of 2 here]
IC50 [1]: > 10000 nM | IC50 [3]: > 10000 nM | IC50 (Substance-P receptor [4]): 1.9 nM | IC50 (Substance-P receptor [5]): 0.07 nM

C[C@@H](O[C@H]1CN2C(=O)C(O)C[C@H]2[C@@H]1c1ccc(F)cc1)c1cc(C(F)(F)F)cc(C(F)(F)F)c1 (stereo in doubt; 2b)
inhibition of substance P-induced inositol phosphate generation (Substance-P receptor [6]): 60%

C[C@@H](O[C@H]1CN2C(=O)CC(C)(O)[C@H]2[C@@H]1c1ccc(F)cc1)c1cc(C(F)(F)F)cc(C(F)(F)F)c1 (stereo in doubt; 20a)
IC50 [1]: 2210 nM | inhibition in vivo at 3 mg/kg (Gerbillinae [2]): 96% | IC50 [3]: 2210 nM | IC50 (Substance-P receptor [4]): 1.1 nM | IC50 (Substance-P receptor [5]): 0.07 nM

C[C@@H](O[C@H]1CN2C(=O)CC(O)[C@H]2[C@@H]1c1ccc(F)cc1)c1cc(C(F)(F)F)cc(C(F)(F)F)c1 (single isomer, unassigned; 18b) [listing 2 of 2 here]
inhibition of substance P-induced inositol phosphate generation (Substance-P receptor [6]): 79%

C[C@@H](O[C@H]1CN2C(=O)CC(N)[C@H]2[C@@H]1c1ccc(F)cc1)c1cc(C(F)(F)F)cc(C(F)(F)F)c1 (stereo in doubt; 15a) [listing 2 of 2 here]
ED50 (Gerbillinae [7]): 0.88 mg/kg | Activity (Cytochrome P450 2C9): 45 µM | clearance [8]: 8.9 mL/min/kg | IC50 [1]: 7720 nM | inhibition in vivo at 3 mg/kg (Gerbillinae [2]): 100% | remaining at 1 h [9]: 89% | IC50 [3]: 1880 nM | Activity (Cytochrome P450 2D6): 66 µM | half-life [10]: 7.7 h | Vd [11]: 5.9 L/kg | Activity (Cytochrome P450 3A4): > 100 µM | ED50 (Gerbillinae [12]): 0.92 mg/kg | IC50 (Substance-P receptor [4]): 0.6 nM | IC50 (Substance-P receptor [5]): 0.09 nM | remaining at 1 h [13]: 91% | remaining at 1 h [14]: 85% | remaining at 1 h [15]: 66% | Kp at 4 h [16]: 1.4 | bioavailability [17]: 78%

C[C@@H](O[C@H]1CN2C(=O)CC(N)[C@H]2[C@@H]1c1ccc(F)cc1)c1cc(C(F)(F)F)cc(C(F)(F)F)c1 (stereo in doubt; 15b)
IC50 [1]: 4980 nM and 558 nM | IC50 [3]: 1560 nM and 1360 nM | IC50 (Substance-P receptor [4]): 0.77 nM and 1.8 nM | IC50 (Substance-P receptor [5]): 0.08 nM and 0.11 nM

C[C@@H](O[C@H]1CN2C(=O)CC(C)(O)[C@H]2[C@@H]1c1ccc(F)cc1)c1cc(C(F)(F)F)cc(C(F)(F)F)c1 (stereo in doubt; 20b) [listing 1 of 2 here]
IC50 (Substance-P receptor [4]): 2.6 nM | IC50 (Substance-P receptor [5]): 0.06 nM

C[C@@H](O[C@H]1CN2C(=O)CC(O)[C@H]2[C@@H]1c1ccc(F)cc1)c1cc(C(F)(F)F)cc(C(F)(F)F)c1 (single isomer, unassigned; 18a)
IC50 [1]: 1990 nM | inhibition in vivo at 3 mg/kg (Gerbillinae [2]): 100% | IC50 [3]: 2380 nM | IC50 (Substance-P receptor [4]): 2.1 nM | IC50 (Substance-P receptor [5]): 0.08 nM

C[C@@H](O[C@H]1CN2C(=O)CC(C)(O)[C@H]2[C@@H]1c1ccc(F)cc1)c1cc(C(F)(F)F)cc(C(F)(F)F)c1 (stereo in doubt; 20b) [listing 2 of 2 here]
inhibition of substance P-induced inositol phosphate generation (Substance-P receptor [6]): 57%

C[C@@H](O[C@H]1CN2C(=O)C(C)(O)C[C@H]2[C@@H]1c1ccc(F)cc1)c1cc(C(F)(F)F)cc(C(F)(F)F)c1 (stereo in doubt; 5b) [listing 2 of 2 here]
IC50 [1]: 3200 nM | inhibition (INH) (Gerbillinae [2]): 100% | IC50 [3]: 2180 nM | IC50 (Substance-P receptor [4]): 0.8 nM | IC50 (Substance-P receptor [5]): 0.04 nM
